From article PMC11792172 (Journal of natural products, 2025)
Read-outs that look alike come from different tables or passages of the source.

Columns and labels:
Na+/K+-ATPase (NKA) [1] = experiment: Na+/K+-ATPase activity assay; format: biochemical; conditions: for effect on NKA at a high concentration: high concentration (>100 μM), Figure 3
Summary of the method: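 Luminescent ADP detection read out enzyme activity by quantifying the ADP formed during the enzymatic first half-reaction. Assays were run in triplicate and were representative of three independent experiments. IC50 was obtained from dose-response curves by nonlinear regression.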

Na+/K+-ATPase (NKA) [2] = conditions: read-out: IC50, inhibition of NKA activity, cited from earlier work
[3] = tested on: MDA-MB-231 breast cancer cells; experiment: Cytotoxicity assay; format: cell-based; conditions: Homo sapiens, MDA-MB-231, 72 h, read-out: IC50, inhibition of viability, MDA-MB-231
[4] = tested on: MDA-MB-435 melanoma cells; experiment: Cytotoxicity assay; format: cell-based; conditions: Homo sapiens, MDA-MB-435, 72 h, read-out: IC50, inhibition of viability, MDA-MB-435
[5] = tested on: OVCAR5 ovarian cancer cells; experiment: Cytotoxicity assay; format: cell-based; conditions: Homo sapiens, OVCAR-5, 72 h, read-out: IC50, inhibition of viability, OVCAR5
[6] = tested on: OVCAR3 ovarian cancer cells; experiment: Cytotoxicity assay; format: cell-based; conditions: Homo sapiens, OVCAR-3, 72 h, read-out: IC50, inhibition of viability, OVCAR3

CO[C@H]1C[C@H](O[C@H]2CC[C@@]3(C)[C@@H](C2)C[C@@H]2O[C@]24[C@@H]3[C@H](O)C(=O)[C@]2(C)[C@H](C3=CC(=O)OC3)CC[C@]42O)O[C@@H](C)[C@@H]1O [compound 2, (−)-17-epi-cryptanoside A]
IC50 (Na+/K+-ATPase (NKA) [1]; read-out: IC50, inhibition of NKA activity): > 20000 nM

C[C@H]1O[C@@H](O[C@H]2[C@@H](O)C[C@H](O[C@H]3[C@@H](O)C[C@H](O[C@H]4CC[C@@]5(C)[C@H](CC[C@@H]6[C@@H]5C[C@@H](O)[C@]5(C)[C@@H](C7=CC(=O)OC7)CC[C@]65O)C4)O[C@@H]3C)O[C@@H]2C)C[C@H](O)[C@@H]1O [digoxin]
IC50 (Na+/K+-ATPase (NKA) [2]): 230 ± 20 nM

C[C@]12CC[C@H]3[C@@H](C=CC4=CC(=O)[C@H](O)C[C@@]43C)[C@@H]1CC[C@@H]2C(=O)O [compound 3, (+)-2-hydroxyandrosta-4,6-diene-3-one-17-carboxylic acid]
effect on NKA at a high concentration (Na+/K+-ATPase (NKA) [1]): activate NKA

CO[C@H]1C[C@H](O[C@H]2CC[C@@]3(C)[C@@H](C2)C[C@@H]2O[C@]24[C@@H]3[C@H](O)C(=O)[C@]2(C)[C@@H](C3=CC(=O)OC3)CC[C@]42O)O[C@@H](C)[C@@H]1O [compound 1, (−)-Cryptanoside A]
IC50 (Na+/K+-ATPase (NKA) [2]; data reported previously): 1200 ± 100 nM

CO[C@H]1C[C@H](O[C@H]2CC[C@@]3(C)[C@@H](C2)C[C@@H]2O[C@]24[C@@H]3[C@H](OC(C)=O)C(=O)[C@]2(C)[C@@H](C3=CC(=O)OC3)CC[C@]42O)O[C@@H](C)[C@@H]1OC(C)=O [1a, (−)-11,4′-di-O-acetylcryptanoside A]
effect on NKA at a high concentration (Na+/K+-ATPase (NKA) [1]): activate NKA

CC(=O)O[C@H]1C(=O)[C@@]2(C)[C@H]([C@H](OC(=O)c3ccccc3)[C@]3(O)C[C@H](OC(=O)[C@H](O)[C@@H](NC(=O)c4ccccc4)c4ccccc4)C(C)=C1C3(C)C)[C@]1(OC(C)=O)CO[C@@H]1C[C@@H]2O [Paclitaxel, paclitaxel]
IC50 [3]: 3.8 ± 0.1 nM
IC50 [4]: 1.9 ± 0.1 nM
IC50 [5]: 7.3 ± 0.1 nM
IC50 [6]: 4.9 ± 0.1 nM
